A short description of data set [1]: Tmax in Wistar rat plasma at 10 mg/kg, po. It is filed as ADME, organism-based. Details: dose 10 mg/kg, route oral. The procedure, abridged:
(§1)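 Male Wistar rats given 10 mg/kg orally in 5% DMSO/succinylated gelatin. At selected times, anesthesia with thiobutobarbital 150 mg/kg ip, laparotomy and thoracic lymph duct catheter. Mesenteric lymph collected for at least 10 min, with a plasma sample at mid-collection. Methanol precipitation, then LC-MS-MS with internal standard.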

Data set [2] can be described thus: Cmax in Wistar rat plasma at 10 mg/kg, po. In kind it is ADME, organism-based. Details: dose 10 mg/kg, route oral. In a few lines:
as §1

Data set [3] in a line: Lipophilicity, log D of the compound at pH 7.4. In kind it is physicochemical. As to conditions: buffer.
Data set [4] can be described thus: Cmax in Wistar rat mesenteric lymph at 10 mg/kg, po. It is filed as ADME, organism-based, Mesenteric lymph node. Details: dose 10 mg/kg, route oral. In a few lines: as §1
Data set [5] in a line: Tmax in Wistar rat mesenteric lymph at 10 mg/kg, po. It is filed as ADME, organism-based, Mesenteric lymph node. Details: dose 10 mg/kg, route oral. In a few lines: as §1
Data set [6] has as its system Plasma. As to the kind of experiment: AUC (0 to 24 hrs) in Wistar rat plasma at 10 mg/kg, po. It is filed as ADME, organism-based. Details: time < 24 hr, dose 10 mg/kg, route oral. As to conditions: in vivo.
Data set [7] concerns the target Sphingosine 1-phosphate receptor 1 (Homo sapiens, UniProt P21453). As to the kind of experiment: Agonist activity at human recombinant S1P1 receptor expressed in CHO cells assessed as membrane-bound 35S-GTPgammaS incubated 30 mins prior to substrate addition measured after 1 hr by topcount scintillation counting analysis. In kind it is functional, cell-based. On the technique in general: GTPγS resists hydrolysis and so accumulates on activated G proteins.

A short description of data set [8]: AUC (0 to 24 hrs) in Wistar rat mesenteric lymph at 10 mg/kg, po. In kind it is ADME, organism-based, Mesenteric lymph node. Details: time < 24 hr, dose 10 mg/kg, route oral. As to conditions: in vivo.
Data set [9] concerns the target Sphingosine 1-phosphate receptor 3 (Homo sapiens, UniProt Q99500). The data set is described as follows: Agonist activity at human recombinant S1P3 receptor expressed in CHO cells assessed as membrane-bound 35S-GTPgammaS incubated 30 mins prior to substrate addition measured after 1 hr by topcount scintillation counting analysis. In kind it is functional, cell-based.

The test system of data set [10] is Rattus norvegicus. The data set is described as follows: Lymphopenic activity in Wistar rat assessed as reduction in blood lymphocyte count at 10 mg/kg, po after 3 hrs. Details: scale not given: the % may be the effect or the level left. In kind it is functional. In a few lines: (§2)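 Normotensive male Wistar rats given 1–10 mg/kg by gavage in 5% DMSO/7.5% succinylated gelatin. Blood taken before and 3, 6 and 24 h after dosing, with later times for some compounds. Lymphocytes counted by hematology analyzer. % LC change calculated per animal relative to the predose value (=100%). Mean ± SEM.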

Data set [11] deals with Rattus norvegicus. The data set is described as follows: Lymphopenic activity in Wistar rat assessed as reduction in blood lymphocyte count at 10 mg/kg, po after 6 hrs. In kind it is functional. Also on record: scale not given: the % may be the effect or the level left. In a few lines:
as §2

In data set [12] the test system is Rattus norvegicus. As to the kind of experiment: Lymphopenic activity in Wistar rat assessed as reduction in blood lymphocyte count at 10 mg/kg, po after 96 hrs. It is filed as functional. Also on record: scale not given: the % may be the effect or the level left. The procedure, abridged: as §2
The test system of data set [13] is Rattus norvegicus. The data set is described as follows: Lymphopenic activity in Wistar rat assessed as reduction in blood lymphocyte count at 10 mg/kg, po after 24 hrs. It is filed as functional. In a few lines:
as §2

Data set [14] concerns Rattus norvegicus. The data set is described as follows: Lymphopenic activity in Wistar rat assessed as reduction in blood lymphocyte count at 3 mg/kg, po after 3 hrs. It is filed as functional. Details: scale not given: the % may be the effect or the level left. In a few lines: as §2
The test system of data set [15] is Rattus norvegicus. The data set is described as follows: Lymphopenic activity in Wistar rat assessed as reduction in blood lymphocyte count at 3 mg/kg, po after 6 hrs. Details: scale not given: the % may be the effect or the level left. In kind it is functional. The procedure, abridged: as §2
Data set [16] relates to Rattus norvegicus. The data set is described as follows: Lymphopenic activity in Wistar rat assessed as reduction in blood lymphocyte count at 3 mg/kg, po after 24 hrs. Also on record: scale not given: the % may be the effect or the level left. It is filed as functional. In a few lines: as §2
For data set [17], the system named is Plasma. As to the kind of experiment: AUC (0 to 6.4 hrs) in Wistar rat plasma at 10 mg/kg, po. It is filed as ADME, organism-based. Also on record: time < 6.4 hr, dose 10 mg/kg, route oral. As to conditions: in vivo.
The nature of data set [18]: AUC (0 to 6.4 hrs) in Wistar rat mesenteric lymph at 10 mg/kg, po. It is filed as ADME, organism-based, Mesenteric lymph node. Details: time < 6.4 hr, dose 10 mg/kg, route oral. As to conditions: in vivo.

pEC50: −log10 of the molar value.

A word on the Tmax: it is the time from dosing to the highest level. One may read the Cmax as the highest concentration seen after dosing. One may read the logD as the decadic logarithm of the distribution of all forms, ionised or not, between an organic phase and buffer at a given pH. What is called pEC50 is the negative decadic logarithm of the EC50, by convention in mol/L.

Sequence of Sphingosine 1-phosphate receptor 1 (P21453 whole entry): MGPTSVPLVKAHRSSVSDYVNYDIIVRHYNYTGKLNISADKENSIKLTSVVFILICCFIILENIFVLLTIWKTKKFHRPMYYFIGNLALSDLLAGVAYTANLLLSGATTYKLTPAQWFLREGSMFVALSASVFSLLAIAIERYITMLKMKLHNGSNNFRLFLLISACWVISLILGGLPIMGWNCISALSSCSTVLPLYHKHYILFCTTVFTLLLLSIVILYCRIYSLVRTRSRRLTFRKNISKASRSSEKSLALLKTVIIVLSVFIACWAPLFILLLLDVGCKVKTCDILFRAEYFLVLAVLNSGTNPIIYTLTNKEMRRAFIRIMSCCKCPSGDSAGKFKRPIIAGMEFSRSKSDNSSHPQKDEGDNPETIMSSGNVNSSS
Sequence of Sphingosine 1-phosphate receptor 3 (Q99500 whole entry): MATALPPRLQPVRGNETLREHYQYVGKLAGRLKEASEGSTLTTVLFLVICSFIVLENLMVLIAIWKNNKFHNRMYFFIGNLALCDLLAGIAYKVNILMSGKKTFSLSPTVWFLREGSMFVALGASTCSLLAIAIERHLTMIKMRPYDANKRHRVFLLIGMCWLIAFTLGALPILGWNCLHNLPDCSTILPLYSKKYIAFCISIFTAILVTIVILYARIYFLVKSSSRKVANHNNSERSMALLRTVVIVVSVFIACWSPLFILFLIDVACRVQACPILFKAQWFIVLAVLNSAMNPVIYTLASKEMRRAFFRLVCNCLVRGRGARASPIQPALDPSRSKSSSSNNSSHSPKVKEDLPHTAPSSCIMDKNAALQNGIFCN

On to `CCc1cc(-c2noc(-c3sc(CC)c4c3CCC(C)(C)C4)n2)cc(C)c1OCCNCCC(=O)O`, for which the figures for the time to peak (Tmax) in [1] and in data set [5] were 8 h and 0.75 h, respectively. Further, the Cmax came out at 813 ng/mL in data set [2] and 9530 ng/mL in data set [4]. The same compound gave a logD in data set [3] of 4.9. Besides, the AUC was 16300 ng·h/mL with Plasma [6] and 60400 ng·h/mL in data set [8]. Further, the negative-log EC50 (pEC50) was 8.85 in [7] and 8.24 in data set [9].

With `Cc1cc(-c2noc(-c3sc(C)c4c3C[C@@H]3[C@H]4C3(C)C)n2)cc(C)c1OCC(O)CNC(=O)CO` (mixture of isomers), the results for the Activity with Rattus norvegicus [10], in the data set on Rattus norvegicus [11] and in the data set on Rattus norvegicus [12] were -66%, -69% and 30%, respectively. Also, in the data set with Rattus norvegicus [13], the “% change in blood lymphocyte count from predose” value is reported as -73%.

Turning to `Cc1cc(-c2noc(-c3scc(CC(C)C)c3C)n2)cc(C)c1OCC(O)CNC(=O)CO` (racemic), the Activity in the data set with Rattus norvegicus [14] was -67%; in the data set on Rattus norvegicus [10], -72%; in the data set with Rattus norvegicus [11] it was -79%; in the data set with Rattus norvegicus [15] it was -79%; in the data set with Rattus norvegicus [16] it was -27%. The figures for the pEC50 in data set [7] and in data set [9] were 8.82 and 6.28, respectively. Also, the “% change in blood lymphocyte count from predose” value in the data set with Rattus norvegicus [13] is -80%.

For the compound `CCc1cc(-c2noc(-c3sc(CC)c4c3CCC(C)(C)C4)n2)cc(C)c1OC[C@@H](O)CO`, the Tmax in [1] was 6.4 h; in data set [5], 1.4 h. Moreover, the figures for the Cmax in data set [2] and in data set [4] were 376 ng/mL and 9050 ng/mL, respectively. Further, the logD in data set [3] was 5.4. For the same compound, the AUC in the data set on Plasma [17] stood at 1880 ng/mL/h; in data set [18], 31300 ng/mL/h. For the same compound, the pEC50 in data set [7] is 8.62; in [9], 7.82.
